Tests used:
Assay type in all cases: ADME
[1] = biological target: T1, Cytochrome P450 1A2 (Homo sapiens, UniProt P05177); assay: Inhibition of human recombinant CYP1A2 by spectrophotometry based 7-ethoxyresorufin O-deethylation enzyme assay
T1 sequence (P05177 whole entry): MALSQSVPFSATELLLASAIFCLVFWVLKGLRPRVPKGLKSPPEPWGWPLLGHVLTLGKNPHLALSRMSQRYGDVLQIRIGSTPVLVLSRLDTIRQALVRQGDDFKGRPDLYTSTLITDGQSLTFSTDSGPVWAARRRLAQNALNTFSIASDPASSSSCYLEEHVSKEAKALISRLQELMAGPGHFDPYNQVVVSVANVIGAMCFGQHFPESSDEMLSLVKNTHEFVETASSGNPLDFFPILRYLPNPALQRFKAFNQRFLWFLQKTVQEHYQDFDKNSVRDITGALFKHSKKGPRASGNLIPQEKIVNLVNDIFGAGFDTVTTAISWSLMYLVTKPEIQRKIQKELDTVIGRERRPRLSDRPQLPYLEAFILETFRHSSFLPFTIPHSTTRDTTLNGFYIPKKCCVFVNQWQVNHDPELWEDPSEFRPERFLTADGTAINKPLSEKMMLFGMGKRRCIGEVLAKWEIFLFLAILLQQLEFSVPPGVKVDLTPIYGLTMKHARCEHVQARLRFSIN
Summary of the method: (§1)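 EROD assay: fresh DMSO solutions of test compound over various concentrations with 2 µM 7-ethoxyresorufin, 1.3 mM NADP+, 3.3 mM glucose-6-phosphate, 0.5 U/ml G6PDH, 3.3 mM MgCl2 in 100 mM potassium phosphate pH 7.4. Started with enzyme (1.25 pmol CYP1A1, or 5 pmol CYP1A2 or CYP1B1), 37 °C, 15 min. Resorufin fluorescence (ex 550/em 585) against resorufin standard. IC50 read graphically from % of control activity; three parallel experiments.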

[2] = biological target: T2, Cytochrome P450 1A1 (Homo sapiens, UniProt P04798); assay: Inhibition of human recombinant CYP1A1 by spectrophotometry based 7-ethoxyresorufin O-deethylation enzyme assay; summary of the method: as §1
T2 sequence (P04798 whole entry): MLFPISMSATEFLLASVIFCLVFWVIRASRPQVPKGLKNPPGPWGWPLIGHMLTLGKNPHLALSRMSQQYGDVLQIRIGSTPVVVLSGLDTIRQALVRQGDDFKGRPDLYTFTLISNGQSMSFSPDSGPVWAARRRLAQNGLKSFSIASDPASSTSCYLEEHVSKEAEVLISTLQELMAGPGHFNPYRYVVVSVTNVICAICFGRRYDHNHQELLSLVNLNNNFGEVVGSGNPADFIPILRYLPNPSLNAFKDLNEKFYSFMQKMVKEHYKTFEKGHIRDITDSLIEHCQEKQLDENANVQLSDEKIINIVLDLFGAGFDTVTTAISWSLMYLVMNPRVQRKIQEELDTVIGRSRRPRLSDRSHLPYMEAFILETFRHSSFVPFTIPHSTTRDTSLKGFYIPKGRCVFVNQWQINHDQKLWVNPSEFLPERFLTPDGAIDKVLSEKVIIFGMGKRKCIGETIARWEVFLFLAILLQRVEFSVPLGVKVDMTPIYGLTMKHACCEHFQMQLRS

[3] = biological target: T3, Cytochrome P450 1B1 (Homo sapiens, UniProt Q16678); assay: Inhibition of human recombinant CYP1B1 by spectrophotometry based 7-ethoxyresorufin O-deethylation enzyme assay; summary of the method: as §1
T3 sequence (Q16678 whole entry): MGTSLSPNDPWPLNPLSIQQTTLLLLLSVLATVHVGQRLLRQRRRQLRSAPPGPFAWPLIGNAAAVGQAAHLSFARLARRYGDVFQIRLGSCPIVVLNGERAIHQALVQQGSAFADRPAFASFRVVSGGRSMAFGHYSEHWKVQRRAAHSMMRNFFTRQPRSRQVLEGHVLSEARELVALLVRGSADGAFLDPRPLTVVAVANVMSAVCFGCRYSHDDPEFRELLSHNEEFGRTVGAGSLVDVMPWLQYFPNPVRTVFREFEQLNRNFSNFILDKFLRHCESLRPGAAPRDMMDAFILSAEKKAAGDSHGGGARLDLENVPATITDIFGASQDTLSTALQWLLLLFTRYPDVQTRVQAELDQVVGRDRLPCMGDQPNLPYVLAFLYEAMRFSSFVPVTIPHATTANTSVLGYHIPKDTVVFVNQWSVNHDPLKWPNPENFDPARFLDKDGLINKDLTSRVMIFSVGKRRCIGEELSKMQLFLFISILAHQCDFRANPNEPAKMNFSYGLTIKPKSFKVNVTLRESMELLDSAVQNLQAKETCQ

[4] = test system: CYP1A2 / CYP1A1; assay: Selectivity ratio, ratio of IC50 for human recombinant CYP1A2 to IC50 for human recombinant CYP1A1; details: recombinant CYP1A2 and recombinant CYP1A1, read-out: Ratio IC50
[5] = test system: CYP1A2 / CYP1B1; assay: Selectivity ratio, ratio of IC50 for human recombinant CYP1A2 to IC50 for human recombinant CYP1B1; details: recombinant CYP1A2 and recombinant CYP1B1, read-out: Ratio IC50
[6] = biological target: T1, Cytochrome P450 1A2; assay: Activity of human recombinant CYP1A2 assessed as NADPH oxidation level per pmol of CYP1A2 level at 10 uM by spectrophotometry; details: recombinant enzyme
Summary of the method: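 NADPH oxidation by human recombinant CYP1A2 (5 pmol/ml) in Tris buffer pH 7.4 with stilbene at 1–50 µM. Reaction started with 0.2 mM NADPH, 37 °C, 3 min. Absorbance at 340 nm read every 15 s; NADPH oxidized calculated with extinction coefficient 6.22 mM-1 cm-1.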

Row | IC50 [1] [nM] | IC50 [2] [nM] | IC50 [3] [nM] | Activity [6] [µM/min] | SMILES | selectivity ratio [4] | selectivity ratio [5]
1 | 22000 | 1800 | 1100 | < 0.3 | COc1cccc(/C=C/c2ccc(SC)cc2)c1OC | 12.2 | 20
2 | 6500 | 400 | 500 | < 0.3 | COc1cc(OC)c(/C=C/c2ccc(SC)cc2)c(OC)c1 | 16.3 | 17
3 | 23000 | 28000 | 5500 | < 0.3 | COc1ccc(/C=C/c2ccc(SC)cc2)cc1 | 0.8 | 4.2
4 | > 50000 | 900 | 1000 | < 0.6 | COc1ccc(/C=C/c2ccc(SC)cc2)c(OC)c1OC | > 55.5 | > 50
5 | 8100 | 2400 | 2000 | < 0.3 | COc1ccc(/C=C/c2ccc(SC)cc2)c(OC)c1 | 3.4 | 4.1
6 | 15000 | 800 | 900 | 2.91 | COc1cc(OC)c(OC)cc1/C=C/c1ccc(SC)cc1 | 18.7 | 16.7
7 | 39500 | 3800 | 1100 | < 0.3 | COc1ccc(OC)c(/C=C/c2ccc(SC)cc2)c1 | 10.4 | 35.9
8 | 14500 | 1000 | 300 |  | CSc1ccc(/C=C/c2ccccc2Cl)cc1 | 14.5 | 48.3
9 | 5000 | 1400 | 1500 | < 0.3 | COc1cc(/C=C/c2ccc(SC)cc2)cc(OC)c1 | 3.6 | 3.3
10 | 7000 | 3600 | 2600 | 2.22 | COc1cc(/C=C/c2ccc(SC)cc2)cc(OC)c1OC | 1.9 | 2.7
11 | 11500 | 1100 | 500 | < 0.3 | COc1cccc(/C=C/c2ccc(SC)cc2)c1 | 10.5 | 23
12 | 7500 | 1000 | 300 | < 0.3 | COc1ccccc1/C=C/c1ccc(SC)cc1 | 7.5 | 25
